Screens as filed in PubChem.
MEKK2mut PB1 HTS: signal of MEK5 binding to mutant human MEKK2 PB1 domain | bead flow cytometry, Alexa488-MEK5 binding to MEKK2 mutant | percent response, % at 10 µM | hit rate 0.35% among 290,000 | AID 1530; in the data active = percent response above about 24%, passing the limit was not always enough
MEKK3 PB1 HTS: raises or lowers MEK5 binding to the human MEKK3 PB1 domain | binding response (% of control), % at 10 µM | hit rate 1.4% among 290,000 | Q99759 | bead-based flow cytometry, Alexa488-MEK5 binding to MEKK3; actives lie on both sides; 0 = blocked by unlabeled MEK5, 100 = vehicle;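 active = binding response more than 3 SD above or below the average of its plate-row segment, actives on both sides; inconclusive = wells at one plate position flagged as instrument error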;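 note: Alexa488 bead fluorescence after subtracting the streptavidin-only scavenger bead signal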
MEKK2wt PB1 HTS: raises or lowers MEK5 binding to wildtype human MEKK2 PB1 domain. Q9Y2U5. bead flow cytometry, Alexa488-MEK5 binding to MEKK2 WT; actives lie on both sides. binding response (% of control), % at 10 µM. hit rate 1.1% among 290,000. AID 1531; in the data active = binding response below about 67% or above about 130%; inconclusive = no clear call, values can overlap the other calls; inactive = in between
Apaf1 inhib: blocks human Apaf-1 apoptosome activity. O14727. reconstituted apoptosome caspase-3 activity, DEVD-Rh110 fluorescence. inhibition, % at 20 µM. hit rate 0.71% among 330,000; active = inhibition of at least 40% at 20 µM;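 note: plate controls were DMSO wells for no effect and DEVD-CHO caspase inhibitor wells for full effect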
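Assay system – apoptosome proteins · Medium – Hepes buffer, pH 7.5 · Also added – cytochrome c with DEVD-Rh110 · Timing – 30 min compound preincubation, 50 min activation, room temperature · Detection – Rh110 fluorescence, excitation 480 nm, emission 540 nm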
DSG3 Ab inh: blocks pemphigus antibody binding to human desmoglein-3; hit rate 0.48% among 310,000; binding (percent of control), % at 10 µM; DSG3-coupled beads, scFv-anti-DSG3-GFP binding, flow cytometry; hits give low values; P32926;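 active = binding more than 3 SD below its plate's average and above zero; inconclusive = below that plate limit but binding exactly zero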;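 note: hits lower antibody fragment binding to DSG3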
UBC13 inh: blocks human UBC13 polyubiquitin chain formation. TR-FRET. inhibition, % at 20 µM. hit rate 0.47% among 330,000; in the data active = inhibition above about 45%, passing the limit was not always enough; inconclusive = no clear call, values can overlap the other calls
An asterisk follows results filed as active; u = inconclusive; x = no result given. Most compounds without a hit are left out; they make up all but 3.2% or so of the library.

SMILES	MEKK2mut PB1 HTS	MEKK3 PB1 HTS	MEKK2wt PB1 HTS	Apaf1 inhib	DSG3 Ab inh	UBC13 inh
O=C(N=C1c2ccccc2CN1c1ccccc1)c1cccc([N+](=O)[O-])c1	4.0	95.0	5.0*	1.3	92.8	-1.9
CCOC(=O)c1ccc(S(=O)(=O)NCC(C)(C)N2CCOCC2)cc1	-12.0	99.0	87.0	7.7	77.0*	-13.0
CCc1ccc2oc(C(=O)NCC(c3ccc(OC)cc3)N3CCCCC3)c(C)c2c1 (stereo not drawn)	26.0*	104.0	131.0	20.3	133.0	19.3
Fc1ccc2nc(C3CCCCN3Cc3nc(CC4CC4)no3)[nH]c2c1 (stereo not drawn)	5.0	103.0	95.0	0.0	2.2*	-6.2
O=C(OCC(=O)C12CC3CC(CC(C3)C1)C2)c1ccccc1O	x	x	x	-5.0	69.9*	8.8
CCC(=O)NC(C)c1cc(Cl)c2cccnc2c1O (stereo not drawn)	x	x	x	-6.2	103.4	-15.0
O=C(Nc1ccc(S(=O)(=O)Nc2ncccn2)cc1)c1cnc(Cl)c(Cl)c1	-1.0	101.0	95.0	-19.1	110.1	-4.5
CCOc1ccc(Cl)cc1C1=CC(=O)C[C@H](c2ccc(OC)cc2)C1	x	x	x	22.9	107.5	-13.5
CC(NCCN(C)C)C1CCC2C3CCc4cc(O)ccc4C3CCC12C (stereo not drawn)	x	x	x	x	91.5	x
CCOc1ccc(OCC(=O)OCc2cc(=O)n3cc(Br)ccc3n2)cc1	x	x	x	5.3	96.3	-5.4
Cc1cccn2c(=O)c3cc(C(=O)NC4CCCC4)c(=N)n(Cc4ccc(F)cc4)c3nc12	0.0	99.0	98.0	25.6	98.6	14.2
Cc1noc(C)c1CSCC(=O)Nc1cc(S(=O)(=O)N2CCOCC2)ccc1OCC(F)(F)F	x	x	x	3.2	76.4*	2.0
CC(O)[C@H]1CN=C(N)N1CCc1cc(C(F)(F)F)cc(C(F)(F)F)c1 (stereo partly drawn)	4.0	89.0	101.0	4.9	98.7	10.9
Cc1ccc(NC(=O)CSc2nc(C)c(Cc3ccccc3)c(=O)[nH]2)cc1C	3.0	105.0	26.0*	21.3	103.0	-14.2
COC(CNC(=O)C(=O)NCC1CCCN1S(=O)(=O)c1cccs1)OC (stereo not drawn)	x	x	x	8.1	102.5	-2.8
O=C(NCc1nc(-c2ccc(C(F)(F)F)cc2)no1)c1cccs1	3.0	109.0	110.0	-2.9	x	1.9
COc1cccc(-c2cc(=O)[nH][nH]2)c1	1.0	104.0	97.0	23.6	103.5	-7.2
CSCCC(NS(=O)(=O)c1ccc(Cl)cc1)C(=O)N1CCN(c2ccccc2)CC1 (stereo not drawn)	x	x	x	x	-2.0*	x
Cc1ccc(C)c(NC(=O)NCCN2CCCCC2)c1	11.0	107.0	119.0	0.6	113.8	-11.0
Cc1ccn(C(=O)c2ccc(NC(=O)C3CC3)cc2)n1	2.0	107.0	99.0	1.3	73.5*	2.1
Cn1nnc2sc3c(c2c1=O)CCCC3	1.0	101.0	97.0	0.6	79.4*	0.7
CCC(C)N(C(=O)c1csnn1)C(C(=O)NCc1ccc(F)cc1)c1ccccc1F (stereo not drawn)	-2.0	101.0	96.0	11.4	114.8	-6.9
O=C(COC(=O)CSc1ccc(Cl)cc1)Nc1ccc2[nH]c(=O)[nH]c2c1	x	x	x	2.5	99.0*	-10.6
COc1cccc(C2c3c(oc4ccccc4c3=O)C(=O)N2Cc2ccco2)c1 (stereo not drawn)	x	x	x	-7.2	67.5*	-1.4
Cc1ccc(NC(=O)CSc2ccc(C(N)=O)cc2[N+](=O)[O-])cc1	37.0	112.0	112.0	-1.4	96.5	-1.9
CSc1ccc(/C=N/NC(=O)CNc2ccc3ccccc3c2)cc1	0.0	100.0	98.0	10.8	91.3	-10.1
CCn1c(CC(=O)Nc2ccccc2F)nnc1SCC(=O)NC1=NCCS1	x	x	x	x	98.1	x
CCC(CC)c1nnc(NC(=O)c2ccc3ccccc3n2)s1	2.0	103.0	101.0	15.0	12.7*	-19.4
